This is an account of results in PubChem BioAssay.

A short description of assay [1]: inhibitors of TNFa-induced NFkB p65 translocation, primary screen, imaging, HUVEC, MLSMR starter and 10KST1 sets (AID 438;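 active = inhibition above 20% together with a positive visual image hit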;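 also: compound added about 3h40 before a 20 min TNFalpha stimulation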;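 as to inhibition: signal is the nuclear over cytoplasmic p65 intensity ratio per well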). Particulars: HUVEC TNFa-induced p65 nuclear translocation; cell count: measured here: nuclei count (cytotoxicity indicator), at 2.08 µM; inhibition: at 2 µM, stronger effect = higher value, 0% TNFa-plus-vehicle, 100% no-TNFa wells.
A short description of assay [2]: reduction of polyQ htt aggregates in cells – imaging, exon1htt(103Q)mCFP cells, high-content imaging, primary screen (AID 483;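 active = visual image review flags a hit and inhibition of aggregation exceeds 20%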;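 also: compound exposure lasted 3 days before fixation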;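 as to nuclei count: percent of the per-plate median nuclei count of sample wells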). Particulars: exon1htt(103Q)mCFP cell line, aggregate imaging, at 2 µM; inhibition of aggregation: stronger effect = higher value; nuclei count: measured here: cell count, toxicity.
Assay [3] can be described thus: endothelial E-selectin expression blockers – imaging, HUVEC, immunofluorescence, MLSMR starter and 10KST1 sets, primary screen (AID 487;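 active = visually confirmed hit in the image check and inhibition above 20%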;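 as to inhibition: signal is fraction of cell area covered by stained E-selectin grains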;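 as to nuclei count: 100% = median nuclei count of all wells on the same plate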). The settings on record: HUVEC TNFalpha-induced E-selectin immunofluorescence imaging, at 2 µM; inhibition: stronger effect = higher value; nuclei count: measured here: cell number, toxicity.
Assay [4] concerns the target Voltage-gated potassium channel subunit beta-2 (Rattus norvegicus) (UniProt P62483). Put plainly: inhibitors of rat Kvbeta2 reductase activity – biochemical, NADPH fluorescence, primary screen (AID 622;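 active = fluorescence slope higher than the sample average by over 3 SD, cut at about -0.22 in these data, passing the limit was not always enough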;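 also: slope of raw intensity against log time taken from 70 to 1610 s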). Particulars: recombinant KvBeta, 4-cyanobenzaldehyde reduction, at 10 µM, stronger effect = higher value.
The target is the same in assay [5]. The assay can be described thus: enhancers of rat Kvbeta2 NADPH turnover – biochemical, NADPH fluorescence, primary screen (AID 623;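 active = NADPH fluorescence slope more negative than the mean of all samples by about 3 SD, 99.7% confidence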;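 also: fluorescence intensity change per second fitted from 20 to 320 s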). The settings on record: Recombinant KvBeta, NADPH fluorescence decrease slope, 10 min; at 10 µM; stronger effect = lower value.
Assay [6] concerns the target Muscarinic acetylcholine receptor M4 (Homo sapiens) (UniProt P08173). Put plainly: M4-linked GIRK flux change, two-sided – cell-based, HEK293 M4/GIRK, thallium flux, BTC-AM, M4 allosteric agonist project, primary screen (AID 625;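 active = fluorescence slope after compound addition differing from the mean of all tested samples at 99.7% confidence, mostly higher but some lower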;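 also: thallium influx through GIRK channels coupled to M4 in HEK293 cells with BTC-AM dye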). The settings on record: at 10 µM, actives lie on both sides. The essentials: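 Material: HEK293 cells with M4 receptor and GIRK channels; Times: cells overnight at 37 °C, BTC-AM loading 1 h, reads 2 min total; Technique: kinetic BTC-AM fluorescence sampled at 1 Hz, 10 s pre-addition baseline; Read-out basis: slope over 15–24 s of trace normalized to starting intensity; Controls: carbachol positive, DMSO negative.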

Assay [7] is described as follows: blockers of RIG-like receptor reporter activation – cell-based, Sendai virus stimulus, luciferase, 10K MLSCN set, TLR/RLR signaling modifier project, primary screen (AID 602276).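 Also: firefly luciferase from ISG56 promoter only with Renilla not read in this screen; 0% = Sendai virus plus DMSO and 100% = medium plus DMSO without virus.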 The settings on record: HEK293 RL24 IRF3 luciferase reporter, at 10 µM, stronger effect = higher value.
A short description of assay [8]: TLR3 IRF3 reporter activation blockers – cell-based, poly I:C stimulus, luciferase, 10K MLSCN set, primary screen (AID 602277;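 active = inhibition of the reporter signal at or above 50%; inactive = inhibition below 50%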). The settings on record: HEK293-TLR3 RL24 IRF3 luciferase reporter, at 10 µM, stronger effect = higher value. Background: In a reporter assay the amount or activity of a reporter protein is the signal.

Active and inactive are the calls of the source.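 The calls were made as follows, unless noted: active = inhibition at or above 50% at 10 µM; inactive = inhibition below 50%.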

Sequence of Voltage-gated potassium channel subunit beta-2 (Rattus norvegicus) (P62483 whole entry, looked up): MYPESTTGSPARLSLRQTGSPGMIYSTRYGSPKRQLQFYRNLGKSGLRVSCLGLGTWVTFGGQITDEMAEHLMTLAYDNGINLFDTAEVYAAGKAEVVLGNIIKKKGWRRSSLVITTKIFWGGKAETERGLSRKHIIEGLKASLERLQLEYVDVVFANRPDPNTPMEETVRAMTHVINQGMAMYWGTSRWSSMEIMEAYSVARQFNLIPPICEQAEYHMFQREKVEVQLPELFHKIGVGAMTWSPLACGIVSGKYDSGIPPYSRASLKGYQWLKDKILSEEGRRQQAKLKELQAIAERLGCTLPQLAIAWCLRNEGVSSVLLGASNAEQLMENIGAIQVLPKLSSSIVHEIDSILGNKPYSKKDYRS
Sequence of Muscarinic acetylcholine receptor M4 (Homo sapiens) (P08173 whole entry, looked up): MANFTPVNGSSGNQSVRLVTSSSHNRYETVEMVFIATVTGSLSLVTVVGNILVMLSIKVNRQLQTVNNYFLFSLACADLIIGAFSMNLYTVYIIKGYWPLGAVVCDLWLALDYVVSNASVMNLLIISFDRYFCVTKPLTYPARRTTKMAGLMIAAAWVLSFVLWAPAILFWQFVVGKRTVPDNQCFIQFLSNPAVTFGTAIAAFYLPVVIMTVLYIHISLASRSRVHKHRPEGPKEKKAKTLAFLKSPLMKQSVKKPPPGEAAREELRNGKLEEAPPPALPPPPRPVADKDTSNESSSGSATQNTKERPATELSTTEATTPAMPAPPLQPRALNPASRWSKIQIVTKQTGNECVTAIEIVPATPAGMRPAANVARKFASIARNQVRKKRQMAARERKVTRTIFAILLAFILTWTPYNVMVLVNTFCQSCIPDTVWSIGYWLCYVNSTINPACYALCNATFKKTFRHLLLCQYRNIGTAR

`Cc1cc(NC(=O)COC(=O)c2cccc(S(=O)(=O)N3CCOCC3)c2)no1`: the cell count in assay [1] worked out at 457. For the same compound, the inhibition in assay [1] was -26.1% (inactive); in assay [3], 67.8% (active); in assay [7] it was 12.1% (inactive); in assay [8] it was 24.4% (inactive). Moreover, the inhibition of aggregation in assay [2] is 10.5% (inactive). Further, the nuclei count was 106% in assay [2] and 64.5% in assay [3]. In addition, the fluorescence slope was -0.471 (inactive) in assay [4] and 0.00706 (inactive) in assay [6]. In assay [5], the NADPH fluorescence slope was 1.8e-05 (inactive).

Consider `Cc1nc(NCCNC(=O)c2ccco2)c2c(C)c(C)sc2n1`, for which the cell count in assay [1] was 803. In addition, the inhibition in assay [1] was -4.2% (inactive); in assay [3] it was -34.1% (inactive); in assay [7] it was 12.1% (inactive); in assay [8] it was 6.83% (inactive). The inhibition of aggregation in assay [2] is -8.7% (inactive). For the same compound, the nuclei count in assay [2] amounted to 136%; in assay [3], 117%. The fluorescence slope in assay [4] was -0.548 (inactive); in assay [6], 0.00498 (inactive). Besides, the NADPH fluorescence slope in assay [5] is 1.6e-05 (inactive).

For the compound `N#CCCn1cnc2ccccc21`, the cell count in assay [1] is 332. The inhibition in assay [1] is 5.6% (inactive); in assay [3], 63.2% (active); in assay [7], -0.285% (inactive); in assay [8], 3.23% (inactive). Also, the inhibition of aggregation in assay [2] was 22.8% (inactive). Besides, the nuclei count amounted to 99.2% in assay [2] and 132% in assay [3]. Further, the fluorescence slope in assay [4] is -0.564 (inactive); in assay [6] it was 0.0098 (inactive). Besides, the NADPH fluorescence slope in assay [5] was -2.5e-05 (inactive).

For `CCCc1ccc(C(C)NC(=O)c2cnccn2)cc1` (stereo not drawn), the cell count in assay [1] worked out at 375. Also, the inhibition is 0.4% (inactive) in assay [1], 32.8% (inactive) in assay [3], 15.6% (inactive) in assay [7] and -1.82% (inactive) in assay [8]. Moreover, in assay [2], the inhibition of aggregation is -9.4% (inactive). Also, the nuclei count worked out at 107% in assay [2] and 106% in assay [3]. Further, the fluorescence slope in assay [4] is -0.484 (inactive); in assay [6], 0.00486 (inactive). Further, in assay [5], the NADPH fluorescence slope was -1.5e-05 (inactive).

In the case of `O=c1c2c3nc4ccccc4nc3n(CC3CCCO3)c2ncn1CCc1ccccc1` (stereo not drawn), the cell count in assay [1] worked out at 440. The inhibition was -3.2% (inactive) in assay [1], -90.8% (inactive) in assay [3], 12.8% (inactive) in assay [7] and 19.1% (inactive) in assay [8]. Further, the inhibition of aggregation in assay [2] was -0.4% (inactive). The nuclei count in assay [2] was 116%; in assay [3] it was 107%. Also, the fluorescence slope in assay [4] is -0.378 (inactive); in assay [6], 0.00514 (inactive). In assay [5], the NADPH fluorescence slope was -1.1e-05 (inactive).

Turning to `CC(C)OP(=O)(c1ccc(N(C)C)cc1)C(O)c1ccccc1F` (stereo not drawn), in assay [1], the cell count came to 720. Further, the inhibition is -7.2% (inactive) in assay [1], -14.7% (inactive) in assay [3], 11.8% (inactive) in assay [7] and 22.5% (inactive) in assay [8]. Besides, the inhibition of aggregation in assay [2] is 12.5% (inactive). Moreover, the nuclei count in assay [2] and in assay [3] was 117% in each case. The values for the fluorescence slope in assay [4] and in assay [6] were -0.541 (inactive) and 0.00489 (inactive), respectively. Besides, in assay [5], the NADPH fluorescence slope was -5.1e-05 (inactive).

With `CCCS(=O)(=O)N1CCN(C(=O)CCC2CCCC2)CC1`, the cell count in assay [1] turned out to be 222. The inhibition in assay [1] was 8.5% (inactive); in assay [3], -18.1% (inactive); in assay [7] it was 10.9% (inactive); in assay [8] it was 17.4% (inactive). For the same compound, the inhibition of aggregation in assay [2] is 15.8% (inactive). The nuclei count in assay [2] turned out to be 77.9%; in assay [3], 148%. Further, the fluorescence slope in assay [4] is -0.435 (inactive); in assay [6], 0.00496 (inactive). In assay [5], the NADPH fluorescence slope is -3.3e-05 (inactive).

`CCOc1cc(C2c3c(n[nH]c3C)C(=O)N2c2ccc(Br)cc2)ccc1O` (stereo not drawn): the cell count in assay [1] came out at 572. Also, the inhibition in assay [1] was -2.3% (inactive); in assay [3], -89.9% (inactive); in assay [7], 30.1% (inactive); in assay [8], 30% (inactive). Also, the inhibition of aggregation in assay [2] is 7.8% (inactive). Also, the nuclei count worked out at 109% in assay [2] and 110% in assay [3]. Further, the values for the fluorescence slope in assay [4] and in assay [6] were -0.373 (inactive) and 0.00604 (inactive), respectively. Also, the NADPH fluorescence slope in assay [5] is -8.6e-06 (inactive).

Turning to `C=CCSc1nc2c(c(=O)[nH]c(=O)n2C)n1C(C)C`, in assay [1], the cell count was determined as 309. The inhibition is -11.3% (inactive) in assay [1], 33% (inactive) in assay [3], 2.75% (inactive) in assay [7] and 14.4% (inactive) in assay [8]. In assay [2], the inhibition of aggregation is -2.8% (inactive). Further, the nuclei count in assay [2] is 110%; in assay [3], 97.6%. Further, the figures for the fluorescence slope in assay [4] and in assay [6] were -0.579 (inactive) and 0.00565 (inactive), respectively. Moreover, the NADPH fluorescence slope in assay [5] was 8.7e-06 (inactive).

As to `CCN(CC)C(=O)CN(c1cc(Cl)ccc1OC)S(C)(=O)=O`, the cell count in assay [1] amounted to 776. Besides, the inhibition was -2.4% (inactive) in assay [1], 41.2% (inactive) in assay [3], 7.69% (inactive) in assay [7] and 10.1% (inactive) in assay [8]. In addition, in assay [2], the inhibition of aggregation was -2.7% (inactive). In addition, the values for the nuclei count in assay [2] and in assay [3] were 108% and 96%, respectively. Further, the values for the fluorescence slope in assay [4] and in assay [6] were -0.577 (inactive) and 0.00573 (inactive), respectively. In addition, the NADPH fluorescence slope in assay [5] was 4.8e-07 (inactive).

On to `CCOC(=O)Cn1nnnc1CN(Cc1ccc(OC)cc1)Cc1cc2cc(C)cc(C)c2[nH]c1=O`, for which the cell count in assay [1] was determined as 614. In addition, the inhibition in assay [1] is 6.2% (inactive); in assay [3], -50.4% (inactive); in assay [7], -8.1% (inactive); in assay [8], -1.09% (inactive). The inhibition of aggregation in assay [2] is -1.3% (inactive). Further, the nuclei count in assay [2] and in assay [3] was 117% in each case. Moreover, the fluorescence slope in assay [4] is -0.595 (inactive); in assay [6] it was 0.00531 (inactive). Also, the NADPH fluorescence slope in assay [5] was -3.9e-05 (inactive).

As to `CC1c2nc3ccccc3n2C(CC(=O)NCc2ccccn2)C(=O)N1Cc1ccccc1` (stereo not drawn), the cell count in assay [1] was 678. Further, the inhibition was -3.4% (inactive) in assay [1], -115% (inactive) in assay [3], 15% (inactive) in assay [7] and 22.6% (inactive) in assay [8]. In assay [2], the inhibition of aggregation was -12.5% (inactive). Also, the nuclei count in assay [2] and in assay [3] was 119% throughout. Further, the results for the fluorescence slope in assay [4] and in assay [6] were -0.505 (inactive) and 0.0053 (inactive), respectively. Further, the NADPH fluorescence slope in assay [5] was -1.2e-05 (inactive).

On to `CCOC(=O)c1cc(-c2ccc3c(c2)OCO3)nc2onc(C)c12`, for which the cell count in assay [1] came out at 402. Besides, the inhibition in assay [1] was 3.7% (inactive); in assay [3], -64.2% (inactive); in assay [7] it was -6.27% (inactive); in assay [8], -18.4% (inactive). Besides, in assay [2], the inhibition of aggregation is 21.3% (inactive). In addition, the nuclei count in assay [2] was determined as 64.3%; in assay [3], 106%. Further, the fluorescence slope in assay [4] is -0.00965 (inactive); in assay [6], 0.00537 (inactive). Also, the NADPH fluorescence slope in assay [5] is -7.8e-06 (inactive).

In general, inhibition refers to the relative decrease from the control value, in per cent.
